SMILES strings stand for the structures. The source made the active and inactive calls. The rule behind the calls is not given here.

One compound from ChEMBL document CHEMBL4393654, “Discovery and Early Clinical Development of an Inhibitor of 5-Lipoxygenase Activating Protein (AZD5718) for Treatment of Coronary Artery Disease” (J Med Chem, 2019) can be followed below.

Experiment [1] deals with Canis familiaris. Nature of the experiment: Ex vivo inhibition of FLAP in Beagle dog assessed as reduction in LTE4 level in urine at 0.02 mg/kg, po administered daily for 3 consecutive days measured 24 hrs post-last dose by colorimetric method relative to control. To be noted: Canis lupus familiaris. The format is functional. Put shortly: (§1)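 Urinary LTE4 was measured at baseline and over the final 24 h of dosing in beagle dogs given oral doses once daily for 3 consecutive days (0.02, 0.09 or 0.2 mg/kg, n=3 per dose). Dogs with baseline uLTE4 below the LOQ were excluded. Inhibition was expressed relative to each dog's own baseline.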

Experiment [2] has as its system Homo sapiens. Nature of the experiment: Suppression of urine LTE4 level in po dosed human administered as single dose. The class given is functional, organism-based. Put shortly: (§2)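 Endogenous urinary LTE4 measured relative to baseline in healthy volunteers. Subjects received an oral suspension as single doses of 25–1200 mg, or 60–600 mg once daily for 10 days.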

The test system of a further experiment is HepG2. Put plainly: Cytotoxicity against human HepG2 cells assessed as reduction in ATP depletion in presence of glucose/galactose. The format is cell-based.
The target of experiment [3] is T1, Arachidonate 5-lipoxygenase-activating protein (Homo sapiens) (UniProt P20292).
T1 sequence (whole entry): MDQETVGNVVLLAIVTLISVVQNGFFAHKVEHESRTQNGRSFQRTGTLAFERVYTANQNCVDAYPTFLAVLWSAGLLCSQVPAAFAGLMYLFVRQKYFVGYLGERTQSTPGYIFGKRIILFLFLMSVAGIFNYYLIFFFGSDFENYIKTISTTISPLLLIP
Nature of the experiment: Inhibition of FLAP in human whole blood assessed as reduction in calcium ionophore-stimulated LTB4 production preincubated for 4 hrs followed by calcium ionophore stimulation and measured after 20 mins by EIA. The format is tissue-based. Put shortly:
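Fresh human whole blood was incubated with compound for 4 h, then stimulated with calcium ionophore, and LTB4 production was measured as the 5-LO pathway read-out. IC50 was also converted to a free value: IC50 × (Fu/100), where Fu = 100 − human plasma protein binding (%).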

Experiment [4] has as its target T2, Prostaglandin G/H synthase 2 (Homo sapiens) (UniProt P35354).
T2 sequence (whole entry): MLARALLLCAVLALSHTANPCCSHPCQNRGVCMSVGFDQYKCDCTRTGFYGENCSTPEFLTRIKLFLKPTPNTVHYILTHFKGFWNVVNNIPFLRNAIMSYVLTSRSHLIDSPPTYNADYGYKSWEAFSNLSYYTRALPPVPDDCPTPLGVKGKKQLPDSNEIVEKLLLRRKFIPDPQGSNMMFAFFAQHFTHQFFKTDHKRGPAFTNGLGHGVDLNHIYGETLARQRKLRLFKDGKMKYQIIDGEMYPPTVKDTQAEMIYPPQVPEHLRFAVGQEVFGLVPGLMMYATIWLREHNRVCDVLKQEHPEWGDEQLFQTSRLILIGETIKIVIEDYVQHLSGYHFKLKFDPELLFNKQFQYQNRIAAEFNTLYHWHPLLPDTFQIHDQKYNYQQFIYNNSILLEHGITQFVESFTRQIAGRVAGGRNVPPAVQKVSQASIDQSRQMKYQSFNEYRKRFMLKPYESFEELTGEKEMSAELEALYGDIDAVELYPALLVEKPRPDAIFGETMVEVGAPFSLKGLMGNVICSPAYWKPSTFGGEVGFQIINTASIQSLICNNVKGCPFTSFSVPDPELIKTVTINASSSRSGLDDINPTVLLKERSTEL
Nature of the experiment: Activity at COX2 in human whole blood assessed as effect on LPS-induced PGE2 production preincubated for 15 mins followed by LPS-stimulation and measured after overnight incubation by EIA. The format is tissue-based.

The target of experiment [5] is Prostaglandin G/H synthase 1 (Homo sapiens) (UniProt P23219). Put plainly: Activity at COX1 in human whole blood assessed as effect on […] production by EIA. The format is tissue-based.
Experiment [6] concerns Canis familiaris. Put plainly: Ex vivo inhibition of FLAP in po dosed Beagle dog assessed as reduction in ionophore-stimulated LTB4 production administered daily for 3 consecutive days measured during compound dosing by LC-MS/MS analysis. The format is functional, organism-based. To be noted: Canis lupus familiaris. Summed up:
(§3)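 Beagle dogs were given oral doses once daily for 3 consecutive days at 0.02, 0.09 or 0.2 mg/kg (n=3 per dose). Blood was stimulated ex vivo with calcium ionophore, and LTB4 production was measured during dosing and up to 24 h after the last dose. Results were baseline-corrected, plotted with plasma concentration and reported as medians.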

Experiment [7] deals with Canis familiaris. Put plainly: Ex vivo inhibition of FLAP in Beagle dog assessed as reduction in ionophore-stimulated LTB4 production at 0.18 mg/kg, po on day1 and 0.09 mg/kg, po on day 3 measured after 4 to 9 hrs relative to control. The format is functional, Canis lupus familiaris. Put shortly: (§4)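 Two beagle dogs were given two oral doses 48 h apart: 0.18 mg/kg on day 1 and 0.09 mg/kg on day 3. LTB4 production in calcium ionophore-stimulated blood was followed ex vivo after each dose, including 48 h after the second dose, and compared with baseline.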

A further experiment has as its system THP-1. Nature of the experiment: Cytotoxicity against human THP1 cells assessed as reduction in cell viability measured after 48 hrs by resazurin assay. To be noted: THP-1, 48 h. The format is cell-based. In general terms: The colour change of resazurin is a common sign of viable cells or microbes.
Experiment [8] concerns Canis familiaris. Nature of the experiment: Ex vivo inhibition of FLAP in Beagle dog assessed as reduction in ionophore-stimulated LTB4 production at 0.9 mg/kg, po measured within 2.5 hrs relative to control. The class given is functional, Canis lupus familiaris. Summed up:
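Two beagle dogs were given a single oral dose of 0.9 mg/kg. LTB4 production in calcium ionophore-stimulated blood was followed ex vivo over time and compared with pre-dose baseline.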

Experiment [9] concerns Homo sapiens. Put plainly: Suppression of urine LTE4 level in po dosed human administered daily for 10 days. The class given is functional, organism-based. Put shortly: as §2
For experiment [10], the system named is Canis familiaris. Nature of the experiment: Ex vivo reversible inhibition of FLAP in Beagle dog assessed as reduction in ionophore-stimulated LTB4 production at 0.18 mg/kg, po on day1 and 0.09 mg/kg, po on day 3 measured after 48 hrs. The class given is functional, organism-based. To be noted: Canis lupus familiaris. Summed up: as §4
The test system of experiment [11] is Homo sapiens. Put plainly: Suppression of calcium ionophore-stimulated LTB4 production in po dosed human blood administered daily for 10 days. The class given is functional, organism-based. Summed up:
(§5)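 Fresh blood drawn from healthy volunteers dosed with an oral suspension. Single doses were 25–1200 mg (SAD). Multiple dosing was 60, 180, 300 or 600 mg once daily for 10 days (MAD). LTB4 was measured after ex vivo calcium ionophore stimulation, relative to baseline.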

Experiment [12] has as its system Homo sapiens. Put plainly: Suppression of calcium ionophore-stimulated LTB4 production in human assessed as Cmin required to show >80% reduction in plasma LTB4 levels at 60 to 1200 mg, po administered as single dose measured after 24 hrs. The format is functional.
Experiment [13] has as its system Canis familiaris. Put plainly: Ex vivo inhibition of FLAP in Beagle dog assessed as reduction in ionophore-stimulated LTB4 production at 0.02 to 0.2 mg/kg, po administered daily for 3 consecutive days measured 24 hrs post-last dose by LC-MS/MS analysis. The class given is functional, organism-based. To be noted: Canis lupus familiaris. Summed up:
as §3

Experiment [14] deals with Homo sapiens. Nature of the experiment: Suppression of calcium ionophore-stimulated LTB4 production in po dosed human blood administered as single dose. The format is functional, organism-based. Summed up: as §5
The test system of experiment [15] is Canis familiaris. Put plainly: Ex vivo inhibition of FLAP in Beagle dog assessed as reduction in LTE4 level in urine at 0.09 to 0.2 mg/kg, po administered daily for 3 consecutive days measured 24 hrs post-last dose by colorimetric method. The format is functional, Canis lupus familiaris. Summed up:
as §1

The species entered for the next experiment is Canis lupus familiaris. Put plainly: Inhibition of FLAP in dog whole blood assessed as reduction in calcium ionophore-stimulated LTB4 production. The class given is tissue-based.
The subject of experiment [16] is Canis familiaris. Nature of the experiment: Ex vivo inhibition of FLAP in po dosed Beagle dog assessed as reduction in ionophore-stimulated LTB4 production. The format is functional, Canis lupus familiaris.

Sequence of Prostaglandin G/H synthase 1 (Homo sapiens) (P23219 whole entry): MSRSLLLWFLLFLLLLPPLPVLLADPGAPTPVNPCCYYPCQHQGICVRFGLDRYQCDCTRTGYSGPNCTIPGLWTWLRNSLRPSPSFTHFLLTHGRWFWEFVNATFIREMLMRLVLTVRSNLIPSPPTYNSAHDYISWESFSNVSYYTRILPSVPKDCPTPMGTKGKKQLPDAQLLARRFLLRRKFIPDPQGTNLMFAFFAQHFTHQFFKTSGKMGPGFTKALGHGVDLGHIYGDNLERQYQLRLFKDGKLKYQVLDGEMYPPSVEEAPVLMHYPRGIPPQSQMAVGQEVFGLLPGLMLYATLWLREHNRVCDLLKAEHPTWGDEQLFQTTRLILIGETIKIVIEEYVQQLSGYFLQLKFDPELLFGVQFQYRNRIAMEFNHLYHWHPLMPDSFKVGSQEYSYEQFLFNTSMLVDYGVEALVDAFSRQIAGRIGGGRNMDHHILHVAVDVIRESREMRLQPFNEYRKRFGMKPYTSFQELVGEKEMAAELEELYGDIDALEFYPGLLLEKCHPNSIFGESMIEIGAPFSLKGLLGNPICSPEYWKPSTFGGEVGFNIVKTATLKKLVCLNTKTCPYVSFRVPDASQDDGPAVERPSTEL

With `Cc1cc(-c2ccc(C(=O)[C@@H]3CCCC[C@H]3C(=O)Nc3cnn4c3C(=O)NCC4)cc2)n[nH]1`, the inhibition in vivo at 0.02 mg/kg with Canis familiaris [1] is 60%. The Activity result in the experiment on Homo sapiens [2], with Homo sapiens [9], in the experiment with Homo sapiens [11] and in the experiment with Homo sapiens [14] was “Dose-dependent effect” in each case. In addition, the IC50 in the experiment with HepG2 and in the experiment with THP-1 was over 250 µM throughout. For the same compound, the figures for the fIC50 (in experiment [3]; in the experiment filed under Canis lupus familiaris; in the experiment with Canis familiaris [16]) were 2 nM, 1 nM and 0.1 nM, respectively. Also, the result in [4] and in experiment [5] was inactive. Besides, in the experiment on Canis familiaris [6], the inhibition result is “Dose-dependent effect”. Moreover, the “%max” value in the experiment on Canis familiaris [7] and in the experiment with Canis familiaris [8] was over 90% throughout. Further, the inhibition result in the experiment with Canis familiaris [10] is “Active”. Moreover, the Cmin in the experiment on Homo sapiens [12] is recorded as over 15 nM. For the same compound, in the experiment with Canis familiaris [13], the inhibition result was “inactive”. Further, the “inhibition (INH)” value in the experiment on Canis familiaris [15] stood at 100%.

A word on the inhibition in vivo: it is how much of the control response was suppressed. What is called IC50 is the concentration at which inhibition is half-maximal.
